Results of several laboratories.
Medium: plasma

Cl.[2H]C([2H])([2H])CC(=O)c1cnc(NC(=O)C2CC2)cc1Nc1cccc(-c2ncn(C([2H])([2H])[2H])n2)c1OC  AUC (human; oral; 10 mg; multiple doses, once daily, steady state): 796 ng·h/mL
CNC(=O)n1ccc2cc(Oc3ccnc(NC(=O)c4ccc(C5CCN(CCO)CC5)cc4)c3)c(OCCOC)cc21  AUC(0-inf) (human; oral; 35 mg; single dose, fasted, healthy volunteers): 128 ng·h/mL
Cn1cc(Nc2nc(N)nc(-c3cccc(-n4ccc5cc(C6CC6)cc(F)c5c4=O)c3CO)n2)cn1  AUC(0-t) (human; oral; 300 mg; single dose, fasted, healthy volunteers): 11500 ng·h/mL
NC(=S)NN=Cc1ncccc1N  AUC(0-inf) (human; oral; 150 mg): 1030 ng·h/mL
COc1ccc([C@@H](O)c2cc(-c3ncnc4cc(N5CCOCC5)ccc34)c(F)cc2Cl)nn1  AUC(0-t) (human; oral; 400 mg; single dose, patients): 14100 ng·h/mL
Cc1ccc(C(=O)Nc2ccc(CN3CCN(C)CC3)c(C(F)(F)F)c2)cc1C#Cc1cnc2[nH]ncc2c1  AUC(0-t) (human; oral; 40 mg; single dose, healthy volunteers): 246 ng·h/mL
CN1CC[C@@H](c2c(O)cc(O)c3c(=O)cc(-c4ccc(C(F)(F)F)cc4Cl)oc23)[C@@H]1CO  AUC(0-t) (human; oral; 150 mg; patients): 3760 ng·h/mL
CC(C)n1c(Nc2cccnc2)nc2cnc(Nc3ccc(N4CCN(C)CC4)cc3)nc21  AUC(0-inf) (male human; oral; 100 mg): 853 ng·h/mL
CC[C@H](C)CCCCC(=O)N[C@@H](CCN)C(=O)N[C@H](C(=O)N[C@@H](CCN)C(=O)N[C@H]1CCNC(=O)[C@H]([C@@H](C)O)NC(=O)[C@H](CCN)NC(=O)[C@H](CCN)NC(=O)[C@H](CC(C)C)NC(=O)[C@@H](Cc2ccccc2)NC(=O)[C@H](CCN)NC1=O)[C@@H](C)O  AUC(0-t) (human; intravenous; 0.75 mg/kg; single dose, infusion): 19600 ng·h/mL
